Experimental data from ChEMBL document CHEMBL1165950, “Design and synthesis of new potent anticancer pyrazoles with high FLT3 kinase inhibitory selectivity” (Bioorg Med Chem, 2010).

Legend:
Format in all cases: functional
SK-OV-3 = experiment: Cytotoxicity against human SKOV3 cells assessed as cell growth at 10 uM after 48 hrs by sulforhodamine B assay; conditions: SK-OV-3, 48 h, read-out: Activity
SF-539 = experiment: Cytotoxicity against human SF539 cells assessed as cell growth at 10 uM; conditions: read-out: Activity
Summary of the method: (§1)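 NCI-60 screen: cells grown in RPMI 1640 with 5% FBS and 2 mM L-glutamine, plated at 5000–40,000 cells/well according to doubling time, and preincubated 24 h at 37 °C, 5% CO2. The single 10 µM dose (DMSO stock) was added, then incubated 48 h. Cells were TCA-fixed and stained with 0.4% SRB, read at 515 nm, and growth % calculated against time-zero and control plates.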

SN12C = experiment: Cytotoxicity against human SN12C cells assessed as cell growth at 10 uM after 48 hrs by sulforhodamine B assay; conditions: read-out: Activity
T47D = experiment: Growth inhibition of human T47D cells after 48 hrs by sulforhodamine B assay
Summary of the method: (§2)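 NCI 60-cell screen, five-dose mode. Cells grown in RPMI 1640 with 5% FBS and 2 mM L-glutamine and plated at 5000-40,000 cells/well according to doubling time. After 24 h preincubation, a Tz plate was TCA-fixed. Five concentrations (10-fold or 1/2 log dilutions) were applied for 48 h at 37 °C. SRB staining read at 515 nm. IC50 taken from [(Ti-Tz)/(C-Tz)]×100 = 50.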

U-251 = experiment: Cytotoxicity against human U251 cells assessed as cell growth at 10 uM after 48 hrs by sulforhodamine B assay; conditions: U-251, 48 h, read-out: Activity
K562 = experiment: Cytotoxicity against human K562 cells assessed as cell growth at 10 uM; conditions: read-out: Activity
Summary of the method: (§3)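 Single-dose NCI-60 screen at 10 µM. Cells were grown in RPMI 1640 with 5% FBS and 2 mM L-glutamine, then treated for 48 h at 37 °C. Protein was measured by SRB staining with absorbance at 515 nm. Percentage growth was recorded, and inhibition percentage was calculated as 100 minus growth percentage.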

HOP-62 [1] = experiment: Growth inhibition of human HOP62 cells after 48 hrs by sulforhodamine B assay; conditions: HOP-62, 48 h; summary of the method: as §2
HCC 2998 = experiment: Cytotoxicity against human HCC2998 cells assessed as cell growth at 10 uM; conditions: read-out: Activity; summary of the method: as §3
SNB-75 = experiment: Cytotoxicity against human SNB75 cells assessed as cell growth at 10 uM after 48 hrs by sulforhodamine B assay; conditions: SNB-75, 48 h, read-out: Activity
HCT-116 = experiment: Cytotoxicity against human HCT116 cells assessed as cell growth at 1 uM after 48 hrs by sulforhodamine B assay; conditions: HCT-116, 48 h, read-out: Activity
[2] = Cytotoxicity against human RPMI8266 cells assessed as cell growth at 100 nM after 48 hrs by sulforhodamine B assay; conditions: read-out: Activity
CCRF-CEM = experiment: Cytotoxicity against human CCRF-CEM cells assessed as cell growth at 0.01 uM after 48 hrs by sulforhodamine B assay; conditions: read-out: Activity
Summary of the method: (§4)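 NCI-60 five-dose screen. Cells were grown in RPMI 1640 with 5% FBS and 2 mM L-glutamine, plated at 5000–40,000 cells/well and preincubated for 24 h. Time-zero plates were TCA-fixed. DMSO-solubilized drug was added at five concentrations (10-fold or ½-log serial dilutions) for 48 h at 37 °C, 5% CO2. Cells were TCA-fixed, stained with 0.4% SRB and read at 515 nm. Percent growth used time-zero, control and test absorbances.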

A498 = experiment: Cytotoxicity against human A498 cells assessed as cell growth at 0.01 uM after 48 hrs by sulforhodamine B assay; conditions: A498, 48 h, read-out: Activity; summary of the method: as §4
OVCAR-4 [3] = experiment: Cytotoxicity against human OVCAR4 cells assessed as cell growth at 100 nM after 48 hrs by sulforhodamine B assay; conditions: OVCAR-4, 48 h, read-out: Activity
NCI-H460 = experiment: Cytotoxicity against human NCI-H460 cells assessed as cell growth at 0.001 uM after 48 hrs by sulforhodamine B assay; conditions: NCI-H460, 48 h, read-out: Activity
MDA-MB-231 = experiment: Growth inhibition of human MDA-MB-231 cells after 48 hrs by sulforhodamine B assay; conditions: MDA-MB-231, 48 h; summary of the method: as §2
OVCAR-3 = experiment: Cytotoxicity against human OVCAR-3 cells assessed as cell growth at 0.01 uM after 48 hrs by sulforhodamine B assay; conditions: OVCAR-3, 48 h, read-out: Activity
HOP-62 [4] = experiment: Cytotoxicity against human HOP62 cells assessed as cell growth at 100 nM after 48 hrs by sulforhodamine B assay; conditions: HOP-62, 48 h, read-out: Activity
MCF7 = experiment: Cytotoxicity against human MCF7 cells assessed as cell growth at 0.01 uM after 48 hrs by sulforhodamine B assay; conditions: MCF7, 48 h, read-out: Activity
SF-295 = experiment: Cytotoxicity against human SF295 cells assessed as cell growth at 0.01 uM after 48 hrs by sulforhodamine B assay; conditions: SF-295, 48 h, read-out: Activity
SK-MEL-2 = experiment: Cytotoxicity against human SK-MEL-2 cells assessed as cell growth at 100 nM after 48 hrs by sulforhodamine B assay; conditions: SK-MEL-2, 48 h, read-out: Activity
[5] = Cytotoxicity against human Hs 578T cells assessed as cell growth at 1 uM after 48 hrs by sulforhodamine B assay; conditions: read-out: Activity
MDA-MB-435 = experiment: Cytotoxicity against human MDA-MB-435 cells assessed as cell growth at 100 nM after 48 hrs by sulforhodamine B assay; conditions: MDA-MB-435, 48 h, read-out: Activity
HCT-15 = experiment: Cytotoxicity against human HCT15 cells assessed as cell growth at 100 nM after 48 hrs by sulforhodamine B assay; conditions: HCT-15, 48 h, read-out: Activity
UO-31 = experiment: Cytotoxicity against human UO31 cells assessed as cell growth at 0.001 uM after 48 hrs by sulforhodamine B assay; conditions: UO-31, 48 h, read-out: Activity
OVCAR-5 = experiment: Cytotoxicity against human OVCAR5 cells assessed as cell growth at 0.001 uM after 48 hrs by sulforhodamine B assay; conditions: OVCAR-5, 48 h, read-out: Activity
OVCAR-4 [6] = experiment: Cytotoxicity against human OVCAR4 cells assessed as cell growth at 10 uM after 48 hrs by sulforhodamine B assay; conditions: OVCAR-4, 48 h, read-out: Activity
NCI-H522 = experiment: Cytotoxicity against human NCI-H522 cells assessed as cell growth at 10 uM; conditions: read-out: Activity; summary of the method: as §1
MDA-MB-468 = experiment: Cytotoxicity against human MDA-MB-468 cells assessed as cell growth at 10 uM; conditions: read-out: Activity; summary of the method: as §1
NCI-H23 = experiment: Cytotoxicity against human NCI-H23 cells assessed as cell growth at 10 uM after 48 hrs by sulforhodamine B assay; conditions: NCI-H23, 48 h, read-out: Activity
UACC-62 = experiment: Cytotoxicity against human UACC62 cells assessed as cell growth at 10 uM; conditions: read-out: Activity; summary of the method: as §1

SMILES	growth at 10 µM (SK-OV-3)	growth at 10 µM (SF-539)	growth at 10 µM (SN12C)	GI50 (T47D)	LC50 (T47D)	TGI (T47D)	growth at 10 µM (U-251)	growth at 10 µM (K562)	GI50 (HOP-62 [1])	LC50 (50% lethal concentration) (HOP-62 [1])	TGI (HOP-62 [1])	growth at 10 µM (HCC 2998)	growth at 10 µM (SNB-75)	growth at 1 µM (HCT-116)	growth at 0.1 µM [2]	growth at 0.01 µM (CCRF-CEM)	growth at 0.01 µM (A498)	growth at 0.1 µM (OVCAR-4 [3])	growth at 0.001 µM (NCI-H460)	GI50 (MDA-MB-231)	further results
COc1cc(C)cc(-c2c(-c3ccnc(-c4ccc(N(C)C)cc4)c3)cnn2CC#N)c1	26%	-7.06%	16%	0.056 µM	> 100 µM	> 100 µM	6%	9.74%	0.263 µM	> 100 µM	> 100 µM	-57.5%	11%	-33%	13%	73%	40%	33%	93%	0.256 µM	LC50 (MDA-MB-231): > 100 µM; growth at 0.01 µM (OVCAR-3): 63%; growth at 0.1 µM (HOP-62 [4]): 33%; growth at 0.01 µM (MCF7): 56%; growth at 0.01 µM (SF-295): 56%; growth at 0.1 µM (SK-MEL-2): 14%; growth at 1 µM [5]: 18%; growth at 0.1 µM (MDA-MB-435): -43%; growth at 0.1 µM (HCT-15): 14%; growth at 0.001 µM (UO-31): 83%; growth at 0.001 µM (OVCAR-5): 90%; growth at 10 µM (OVCAR-4 [6]): 25%; growth at 10 µM (NCI-H522): -23.6%; growth at 10 µM (MDA-MB-468): -23.1%; growth at 10 µM (NCI-H23): 17%; growth at 10 µM (UACC-62): 20.3%
COc1cc(C)cc(-c2nn(CC#N)cc2-c2ccc(-c3cccc(C(C)=O)c3)nc2)c1	-36%	5.94%	18%	2.23 µM	> 100 µM	8.23 µM	-37%	16.4%	3.07 µM	> 100 µM	36.9 µM	28.6%	-36%	1%	96%	94%	60%	92%	104%	3.04 µM	LC50 (MDA-MB-231): > 100 µM; TGI (MDA-MB-231): > 100 µM; growth at 0.01 µM (OVCAR-3): 104%; growth at 0.1 µM (HOP-62 [4]): 82%; growth at 0.01 µM (MCF7): 97%; growth at 0.01 µM (SF-295): 98%; growth at 0.1 µM (SK-MEL-2): 88%; growth at 1 µM [5]: -43%; growth at 0.1 µM (MDA-MB-435): 11%; growth at 0.1 µM (HCT-15): 69%; growth at 0.001 µM (UO-31): 86%; growth at 0.001 µM (OVCAR-5): 74%; growth at 10 µM (OVCAR-4 [6]): 10%; growth at 10 µM (NCI-H522): -3.15%; growth at 10 µM (MDA-MB-468): -30.5%; growth at 10 µM (NCI-H23): -1%; growth at 10 µM (UACC-62): 27.2%
COc1cc(C)cc(-c2c(-c3ccnc(-c4ccc(C(C)=O)cc4)c3)cnn2CC#N)c1	27%	59.9%	34%	2.42 µM	> 100 µM	8.02 µM	13%	30.1%	3.35 µM	> 100 µM	> 100 µM	80.8%	1%	-27%	88%	93%	77%	105%	104%	3.63 µM	LC50 (MDA-MB-231): > 100 µM; TGI (MDA-MB-231): > 100 µM; growth at 0.01 µM (OVCAR-3): 106%; growth at 0.1 µM (HOP-62 [4]): 84%; growth at 0.01 µM (MCF7): 92%; growth at 0.01 µM (SF-295): 98%; growth at 0.1 µM (SK-MEL-2): 103%; growth at 1 µM [5]: -23%; growth at 0.1 µM (MDA-MB-435): 63%; growth at 0.1 µM (HCT-15): 87%; growth at 0.001 µM (UO-31): 88%; growth at 0.001 µM (OVCAR-5): 85%; growth at 10 µM (OVCAR-4 [6]): 30%; growth at 10 µM (NCI-H522): 45%; growth at 10 µM (MDA-MB-468): 26%; growth at 10 µM (NCI-H23): 18%; growth at 10 µM (UACC-62): 49.6%
Cc1cc(O)cc(-c2nn(CC#N)cc2-c2ccnc(-c3ccc(N(C)C)cc3)c2)c1	-38%	21.7%	-29%	2.59 µM	> 100 µM	12.4 µM	-66%	19.5%	2.82 µM	> 100 µM	23.4 µM	53.5%	-26%	2%	96%	96%	80%	101%	109%	2.94 µM	LC50 (MDA-MB-231): > 100 µM; TGI (MDA-MB-231): 22.6 µM; growth at 0.01 µM (OVCAR-3): 91%; growth at 0.1 µM (HOP-62 [4]): 80%; growth at 0.01 µM (MCF7): 89%; growth at 0.01 µM (SF-295): 89%; growth at 0.1 µM (SK-MEL-2): 112%; growth at 1 µM [5]: -15%; growth at 0.1 µM (MDA-MB-435): 51%; growth at 0.1 µM (HCT-15): 90%; growth at 0.001 µM (UO-31): 89%; growth at 0.001 µM (OVCAR-5): 96%; growth at 10 µM (OVCAR-4 [6]): 9%; growth at 10 µM (NCI-H522): 14.5%; growth at 10 µM (MDA-MB-468): -13.9%; growth at 10 µM (NCI-H23): -37%; growth at 10 µM (UACC-62): 25.1%
COc1cc(C)cc(-c2nn(CC#N)cc2-c2ccnc(-c3ccc(N(C)C)cc3)c2)c1	-40%	-17.5%	-8%	0.475 µM	> 100 µM	17.3 µM	-32%	9.86%	0.39 µM	> 100 µM	18.7 µM	-46.5%	-8%	-41%	57%	100%	88%	33%	103%	1.09 µM	LC50 (MDA-MB-231): > 100 µM; growth at 0.01 µM (OVCAR-3): 95%; growth at 0.1 µM (HOP-62 [4]): 16%; growth at 0.01 µM (MCF7): 38%; growth at 0.01 µM (SF-295): 94%; growth at 0.1 µM (SK-MEL-2): 50%; growth at 1 µM [5]: -13%; growth at 0.1 µM (MDA-MB-435): -25%; growth at 0.1 µM (HCT-15): 15%; growth at 0.001 µM (UO-31): 90%; growth at 0.001 µM (OVCAR-5): 98%; growth at 10 µM (OVCAR-4 [6]): 15%; growth at 10 µM (NCI-H522): -14.9%; growth at 10 µM (MDA-MB-468): -48.4%; growth at 10 µM (NCI-H23): 5%; growth at 10 µM (UACC-62): 19.1%
